Measured values from ChEMBL document CHEMBL1212904, “Discovery of pyrrole-indoline-2-ones as Aurora kinase inhibitors with a different inhibition profile” (J Med Chem, 2010).
Active and inactive are the calls of the source. No cut-off for these calls is given here.

Legend:
HCT-116 = assay: Antiproliferative activity against human HCT116 cells after 72 hrs by cell titer 96 assay; type: functional, cell-based; conditions: HCT-116, 72 h
[1] = target: T1, Aurora kinase A (Homo sapiens) (UniProt O14965); assay: Inhibition of aurora A in human HCT116 cells assessed as reduction of phosphorylated histone H3 at ser10 level measured at 1.25 to 40 uM after 3 hrs by Western blot analysis; type: cell-based; conditions: HCT-116
T1 sequence (whole entry): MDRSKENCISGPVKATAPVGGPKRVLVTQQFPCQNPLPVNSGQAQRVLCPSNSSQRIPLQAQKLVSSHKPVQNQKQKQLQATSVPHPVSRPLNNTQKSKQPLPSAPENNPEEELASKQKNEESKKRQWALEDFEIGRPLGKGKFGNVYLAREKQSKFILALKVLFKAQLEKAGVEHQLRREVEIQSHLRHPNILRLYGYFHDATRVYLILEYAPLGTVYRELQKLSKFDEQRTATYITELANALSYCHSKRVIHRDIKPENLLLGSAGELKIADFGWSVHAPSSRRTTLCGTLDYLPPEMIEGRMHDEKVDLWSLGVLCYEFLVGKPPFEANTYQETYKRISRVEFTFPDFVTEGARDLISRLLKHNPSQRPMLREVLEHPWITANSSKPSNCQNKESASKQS
Summary of the method: (§1)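 HCT-116 cells were synchronized at G2/M with 200 ng/mL nocodazole for 17 h, then given inhibitor for a further 3.0 h. Cells were PBS-washed, boiled in 2× SDS sample buffer, and run on SDS-PAGE with immunoblotting. Rabbit antibodies detected pT288 Aurora A, total Aurora A, pS10 histone H3 and total H3; β-actin served as loading control.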

[2] = target: T1, Aurora kinase A (Homo sapiens); assay: Inhibition of aurora A in human HCT116 cells assessed as reduction of phosphorylated aurora A at Thr288 level measured at 1.25 to 40 uM after 3 hrs by Western blot analysis; type: cell-based; conditions: HCT-116; summary of the method: as §1
[3] = target: T1, Aurora kinase A (Homo sapiens); assay: Inhibition of aurora A in human HCT116 cells assessed as reduction of phosphorylated histone H3 at ser10 level measured at 10 uM after 3 hrs by Western blot analysis; type: cell-based; conditions: HCT-116; summary of the method: as §1
[4] = target: RAC-alpha serine/threonine-protein kinase (Homo sapiens) (UniProt P31749); assay: Inhibition of AKT1 at 1 uM by radiometric method
[5] = target: Cyclin-dependent kinase 1 (Homo sapiens) (UniProt P06493); assay: Inhibition of CDC2 at 1 uM by radiometric method
[6] = target: Cyclin-dependent kinase 2/cyclin A (Homo sapiens) (UniProt P24941+P20248+P78396); assay: Inhibition of CDK2/cyclinA at 1 uM by radiometric method; type: protein-complex assay
[7] = target: Serine/threonine-protein kinase Chk1 (Homo sapiens) (UniProt O14757); assay: Inhibition of CHK1 at 1 uM by radiometric method
Serine/threonine-protein kinase Chk1 (Homo sapiens), sequence (O14757 whole entry): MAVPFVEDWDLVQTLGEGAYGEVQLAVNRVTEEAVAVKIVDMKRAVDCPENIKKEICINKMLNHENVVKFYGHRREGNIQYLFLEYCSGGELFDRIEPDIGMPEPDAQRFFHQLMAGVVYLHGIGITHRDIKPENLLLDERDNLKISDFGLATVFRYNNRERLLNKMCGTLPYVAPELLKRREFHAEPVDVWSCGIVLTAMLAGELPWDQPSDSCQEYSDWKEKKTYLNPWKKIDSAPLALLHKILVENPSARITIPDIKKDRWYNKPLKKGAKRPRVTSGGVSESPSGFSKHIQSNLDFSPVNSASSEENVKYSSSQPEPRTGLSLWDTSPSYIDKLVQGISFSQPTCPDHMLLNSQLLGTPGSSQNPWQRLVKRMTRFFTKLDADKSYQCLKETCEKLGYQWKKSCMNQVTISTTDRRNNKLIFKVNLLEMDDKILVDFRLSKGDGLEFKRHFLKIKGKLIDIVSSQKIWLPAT

[8] = Inhibition of CHK2 at 1 uM by radiometric method
[9] = target: Epidermal growth factor receptor (Homo sapiens) (UniProt P00533); assay: Inhibition of EGFR at 1 uM by radiometric method
[10] = system: Epidermal growth factor receptor (Homo sapiens), P00533 [T790M]; assay: Inhibition of EGFR T790M mutant at 1 uM by radiometric method; type: protein assay
[11] = target: Ephrin type-A receptor 1 (Homo sapiens) (UniProt P21709); assay: Inhibition of EPHA1 at 1 uM by radiometric method
[12] = target: Fibroblast growth factor receptor 1 (Homo sapiens) (UniProt P11362); assay: Inhibition of FGFR1 at 1 uM by radiometric method
[13] = target: Receptor-type tyrosine-protein kinase FLT3 (Homo sapiens) (UniProt P36888); assay: Inhibition of FLT3 at 1 uM by radiometric method
[14] = target: Glycogen synthase kinase-3 beta (Homo sapiens) (UniProt P49841); assay: Inhibition of GSK3B at 1 uM by radiometric method
Glycogen synthase kinase-3 beta (Homo sapiens), sequence (P49841 whole entry, looked up): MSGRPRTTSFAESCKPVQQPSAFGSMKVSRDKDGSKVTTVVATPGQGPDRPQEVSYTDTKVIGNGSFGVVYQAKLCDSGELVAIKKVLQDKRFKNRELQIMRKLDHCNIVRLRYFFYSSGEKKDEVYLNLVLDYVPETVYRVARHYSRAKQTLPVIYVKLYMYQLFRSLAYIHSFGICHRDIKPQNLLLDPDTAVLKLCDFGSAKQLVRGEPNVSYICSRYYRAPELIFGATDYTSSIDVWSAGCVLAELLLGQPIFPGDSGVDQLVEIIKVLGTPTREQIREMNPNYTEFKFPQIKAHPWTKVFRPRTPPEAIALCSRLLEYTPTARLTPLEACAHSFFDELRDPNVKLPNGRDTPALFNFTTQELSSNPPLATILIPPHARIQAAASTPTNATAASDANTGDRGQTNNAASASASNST

[15] = target: Insulin-like growth factor 1 receptor (Homo sapiens) (UniProt P08069); assay: Inhibition of IGF1R at 1 uM by radiometric method
[16] = target: Tyrosine-protein kinase JAK2 (Homo sapiens) (UniProt O60674); assay: Inhibition of JAK2 at 1 uM by radiometric method
[17] = target: Mitogen-activated protein kinase 14 (Homo sapiens) (UniProt Q16539); assay: Inhibition of MAPK14 at 1 uM by radiometric method
[18] = target: PI3-kinase p110-alpha/p85-alpha (Homo sapiens) (UniProt P27986+P42336); assay: Inhibition of PI3K (p110alpha/p85-alpha) at 1 uM by radiometric method; type: protein-complex assay
[19] = target: Serine/threonine-protein kinase B-raf (Homo sapiens) (UniProt P15056); assay: Inhibition of b-Raf at 1 uM by radiometric method
Serine/threonine-protein kinase B-raf (Homo sapiens), sequence (P15056 whole entry): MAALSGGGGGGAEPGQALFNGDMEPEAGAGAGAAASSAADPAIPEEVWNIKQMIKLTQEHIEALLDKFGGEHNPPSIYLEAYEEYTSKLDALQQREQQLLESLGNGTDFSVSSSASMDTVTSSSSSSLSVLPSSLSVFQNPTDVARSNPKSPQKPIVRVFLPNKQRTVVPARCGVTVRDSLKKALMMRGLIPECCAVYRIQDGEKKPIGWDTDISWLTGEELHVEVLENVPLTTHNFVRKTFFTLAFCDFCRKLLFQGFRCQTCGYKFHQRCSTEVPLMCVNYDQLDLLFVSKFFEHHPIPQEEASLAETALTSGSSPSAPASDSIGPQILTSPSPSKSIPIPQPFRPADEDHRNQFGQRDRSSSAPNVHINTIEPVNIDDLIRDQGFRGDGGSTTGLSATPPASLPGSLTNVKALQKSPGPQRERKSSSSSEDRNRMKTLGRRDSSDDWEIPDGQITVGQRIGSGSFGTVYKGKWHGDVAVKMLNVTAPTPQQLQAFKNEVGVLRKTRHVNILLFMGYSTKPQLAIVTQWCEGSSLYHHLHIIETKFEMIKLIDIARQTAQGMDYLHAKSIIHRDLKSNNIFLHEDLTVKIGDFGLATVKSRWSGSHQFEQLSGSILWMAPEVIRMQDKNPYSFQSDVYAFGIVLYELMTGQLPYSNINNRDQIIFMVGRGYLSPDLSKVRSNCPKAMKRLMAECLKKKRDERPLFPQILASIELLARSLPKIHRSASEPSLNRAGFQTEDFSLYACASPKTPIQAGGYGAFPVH

[20] = system: Serine/threonine-protein kinase B-raf (Homo sapiens), P15056 [V600E]; assay: Inhibition of b-Raf V600E mutant at 1 uM by radiometric method
Serine/threonine-protein kinase B-raf (Homo sapiens), P15056 [V600E], sequence (P15056 whole entry V600E): as the sequence (P15056 whole entry) above, with V600E counted along it

[21] = target: RAF proto-oncogene serine/threonine-protein kinase (Homo sapiens) (UniProt P04049); assay: Inhibition of c-Raf at 1 uM by radiometric method
RAF proto-oncogene serine/threonine-protein kinase (Homo sapiens), sequence (P04049 whole entry): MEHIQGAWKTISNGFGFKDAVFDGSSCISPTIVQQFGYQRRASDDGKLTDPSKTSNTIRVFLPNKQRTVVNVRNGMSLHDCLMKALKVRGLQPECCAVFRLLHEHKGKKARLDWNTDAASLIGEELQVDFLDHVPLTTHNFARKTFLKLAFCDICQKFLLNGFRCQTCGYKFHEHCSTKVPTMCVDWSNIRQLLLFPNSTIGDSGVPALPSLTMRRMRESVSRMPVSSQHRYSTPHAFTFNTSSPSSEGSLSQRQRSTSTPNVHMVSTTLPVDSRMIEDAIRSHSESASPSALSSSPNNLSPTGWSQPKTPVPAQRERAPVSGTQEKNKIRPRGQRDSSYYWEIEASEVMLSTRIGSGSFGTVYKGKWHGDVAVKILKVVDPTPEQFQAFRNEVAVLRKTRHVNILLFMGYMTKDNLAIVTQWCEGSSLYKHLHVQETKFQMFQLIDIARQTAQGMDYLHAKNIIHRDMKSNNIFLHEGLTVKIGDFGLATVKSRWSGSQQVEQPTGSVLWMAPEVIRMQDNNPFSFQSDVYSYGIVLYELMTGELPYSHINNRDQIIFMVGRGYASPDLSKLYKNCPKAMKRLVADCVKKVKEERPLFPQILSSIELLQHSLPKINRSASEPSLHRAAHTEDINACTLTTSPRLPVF

[22] = target: Vascular endothelial growth factor receptor 2 (Homo sapiens, UniProt P35968); assay: Inhibition of VEGFR2 at 1 uM by radiometric method
[23] = target: Platelet-derived growth factor receptor beta (Homo sapiens, UniProt P09619); assay: Inhibition of PDGFRbeta by radiometric method
Platelet-derived growth factor receptor beta, sequence (P09619 whole entry): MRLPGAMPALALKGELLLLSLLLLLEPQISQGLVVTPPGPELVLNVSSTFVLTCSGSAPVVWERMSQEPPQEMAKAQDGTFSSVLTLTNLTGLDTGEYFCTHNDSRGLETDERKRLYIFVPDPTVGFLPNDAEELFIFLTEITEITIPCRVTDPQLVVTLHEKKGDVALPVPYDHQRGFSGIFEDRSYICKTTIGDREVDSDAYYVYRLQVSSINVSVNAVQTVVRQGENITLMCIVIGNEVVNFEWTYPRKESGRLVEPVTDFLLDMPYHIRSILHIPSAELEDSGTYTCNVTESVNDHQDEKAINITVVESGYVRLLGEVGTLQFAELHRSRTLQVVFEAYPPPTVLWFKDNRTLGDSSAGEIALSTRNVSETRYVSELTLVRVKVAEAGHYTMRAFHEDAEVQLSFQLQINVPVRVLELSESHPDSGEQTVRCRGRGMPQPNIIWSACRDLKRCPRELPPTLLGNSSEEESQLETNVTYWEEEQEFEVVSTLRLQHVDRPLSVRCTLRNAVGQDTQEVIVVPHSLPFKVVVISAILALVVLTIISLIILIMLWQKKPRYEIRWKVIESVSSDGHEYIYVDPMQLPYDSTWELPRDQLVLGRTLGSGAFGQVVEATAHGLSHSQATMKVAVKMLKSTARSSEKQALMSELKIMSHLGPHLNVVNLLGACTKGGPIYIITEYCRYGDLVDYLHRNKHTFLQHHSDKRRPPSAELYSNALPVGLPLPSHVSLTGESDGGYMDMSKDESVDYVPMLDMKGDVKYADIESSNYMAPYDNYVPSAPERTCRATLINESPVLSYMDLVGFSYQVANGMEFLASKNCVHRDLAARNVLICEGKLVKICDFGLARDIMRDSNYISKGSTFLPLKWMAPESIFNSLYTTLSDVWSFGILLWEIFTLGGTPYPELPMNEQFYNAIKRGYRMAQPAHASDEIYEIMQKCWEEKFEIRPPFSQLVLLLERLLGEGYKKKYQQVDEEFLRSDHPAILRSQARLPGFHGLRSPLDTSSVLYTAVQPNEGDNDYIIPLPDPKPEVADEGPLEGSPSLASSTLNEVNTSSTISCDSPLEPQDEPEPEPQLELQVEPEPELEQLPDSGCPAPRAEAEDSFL

[24] = target: Macrophage colony-stimulating factor 1 receptor (Homo sapiens, UniProt P07333); assay: Inhibition of CSF1R by radiometric method
[25] = target: Tyrosine-protein kinase receptor UFO (Homo sapiens) (UniProt P30530); assay: Inhibition of AXL at 1 uM by KINOMEscan binding assay
[26] = target: Serine/threonine-protein kinase 10 (Homo sapiens) (UniProt O94804); assay: Inhibition of LOK at 1 uM by KINOMEscan binding assay
Serine/threonine-protein kinase 10 (Homo sapiens), sequence (O94804 whole entry, looked up): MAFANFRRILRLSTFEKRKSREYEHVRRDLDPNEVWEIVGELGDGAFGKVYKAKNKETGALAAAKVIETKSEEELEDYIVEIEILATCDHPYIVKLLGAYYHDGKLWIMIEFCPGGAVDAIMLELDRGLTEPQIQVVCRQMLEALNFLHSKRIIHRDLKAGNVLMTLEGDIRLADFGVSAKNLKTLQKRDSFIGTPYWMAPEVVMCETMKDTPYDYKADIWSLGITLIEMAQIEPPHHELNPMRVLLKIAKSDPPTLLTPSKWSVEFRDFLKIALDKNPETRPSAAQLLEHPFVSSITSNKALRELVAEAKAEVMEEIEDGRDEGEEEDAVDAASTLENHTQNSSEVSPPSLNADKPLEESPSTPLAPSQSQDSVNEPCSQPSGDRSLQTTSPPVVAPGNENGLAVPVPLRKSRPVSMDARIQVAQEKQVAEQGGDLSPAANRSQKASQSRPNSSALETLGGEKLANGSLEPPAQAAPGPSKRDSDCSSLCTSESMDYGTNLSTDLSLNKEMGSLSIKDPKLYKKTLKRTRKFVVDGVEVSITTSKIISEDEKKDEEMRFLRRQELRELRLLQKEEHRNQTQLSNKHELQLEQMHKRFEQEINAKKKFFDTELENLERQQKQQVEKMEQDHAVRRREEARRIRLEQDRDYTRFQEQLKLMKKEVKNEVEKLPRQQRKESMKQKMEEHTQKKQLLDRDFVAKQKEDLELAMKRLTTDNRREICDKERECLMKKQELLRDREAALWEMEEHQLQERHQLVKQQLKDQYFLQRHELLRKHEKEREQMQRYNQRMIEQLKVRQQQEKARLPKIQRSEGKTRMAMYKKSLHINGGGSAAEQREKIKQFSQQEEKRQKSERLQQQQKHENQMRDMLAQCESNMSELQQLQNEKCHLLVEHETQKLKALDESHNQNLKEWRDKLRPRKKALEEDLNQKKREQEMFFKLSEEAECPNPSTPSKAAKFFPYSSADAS

[27] = target: High affinity nerve growth factor receptor (Homo sapiens) (UniProt P04629); assay: Inhibition of TRK at 1 uM by KINOMEscan binding assay
[28] = target: Rhodopsin kinase GRK7 (Homo sapiens) (UniProt Q8WTQ7); assay: Inhibition of GRK7 at 1 uM by KINOMEscan binding assay
[29] = target: Tyrosine-protein kinase Mer (Homo sapiens) (UniProt Q12866); assay: Inhibition of MERTK at 1 uM by KINOMEscan binding assay
[30] = target: Mitogen-activated protein kinase kinase kinase kinase 5 (Homo sapiens) (UniProt Q9Y4K4); assay: Inhibition of MAP4K5 at 1 uM by KINOMEscan binding assay
[31] = target: Phosphatidylinositol 5-phosphate 4-kinase type-2 gamma (Homo sapiens) (UniProt Q8TBX8); assay: Inhibition of PIP5K2C at 1 uM by KINOMEscan binding assay
Phosphatidylinositol 5-phosphate 4-kinase type-2 gamma (Homo sapiens), sequence (Q8TBX8 whole entry): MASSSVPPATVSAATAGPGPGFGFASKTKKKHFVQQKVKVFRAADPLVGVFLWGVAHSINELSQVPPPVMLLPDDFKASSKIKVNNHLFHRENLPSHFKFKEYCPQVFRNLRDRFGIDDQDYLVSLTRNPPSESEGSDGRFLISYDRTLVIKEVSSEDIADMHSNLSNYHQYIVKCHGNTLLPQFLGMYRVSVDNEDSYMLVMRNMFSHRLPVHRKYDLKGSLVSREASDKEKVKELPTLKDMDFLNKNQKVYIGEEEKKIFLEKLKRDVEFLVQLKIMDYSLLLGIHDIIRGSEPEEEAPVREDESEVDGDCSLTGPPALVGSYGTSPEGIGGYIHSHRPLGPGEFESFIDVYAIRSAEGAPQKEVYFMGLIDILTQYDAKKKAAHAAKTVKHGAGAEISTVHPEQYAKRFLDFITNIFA

Structure (SMILES)	IC50 (HCT-116) [µM]	inhibition [1]	inhibition [2]	inhibition [3]	inhibition [4] [%]	inhibition [5] [%]	inhibition [6] [%]	inhibition [7] [%]	inhibition [8] [%]	inhibition [9] [%]	inhibition [10] [%]	inhibition [11] [%]	inhibition [12] [%]	inhibition [13] [%]	inhibition [14] [%]	inhibition [15] [%]	inhibition [16] [%]	inhibition [17] [%]	inhibition [18] [%]	inhibition [19] [%]	other results
CCOC(=O)CCc1c(/C=C2\C(=O)Nc3ccc(NS(=O)(=O)c4ccccc4)cc32)[nH]c2c1C(=O)CCC2	3.74	Active	Active	Active	11	33	71	10	17	5	14	29	77	97	47	24	30	4	11	-1	inhibition [20]: 3%; inhibition [21]: -8%; inhibition [22]: 74%; IC50 [23]: > 1 µM; IC50 [24]: > 1 µM; residual activity [25]: < 10%; residual activity [26]: < 10%; residual activity [27]: < 10%; residual activity [28]: < 10%; residual activity [29]: < 10%; residual activity [30]: < 10%; residual activity [31]: < 10%
CN(C)CCCc1c(/C=C2\C(=O)Nc3ccc(NS(=O)(=O)c4ccccc4)cc32)[nH]c2c1C(=O)CCC2	3.69	Active	inactive	Active	9	12	46	58	56	4	8	24	41	95	24	6	-3	11	5	2	inhibition [20]: -4%; inhibition [21]: -7%; inhibition [22]: 51%; IC50 [23]: < 1 µM; IC50 [24]: < 1 µM; residual activity [25]: < 10%; residual activity [26]: < 10%; residual activity [27]: < 10%; residual activity [28]: < 10%; residual activity [29]: < 10%; residual activity [30]: < 10%; residual activity [31]: < 10%
